The source of these data is ChEMBL document CHEMBL3779801, “Discovery of the Selective CYP17A1 Lyase Inhibitor BMS-351 for the Treatment of Prostate Cancer” (ACS Med Chem Lett, 2016).

Data set [1] has as its target T1, Steroid 17-alpha-hydroxylase/17,20 lyase (Homo sapiens, UniProt P05093).
T1 sequence (P05093 whole entry): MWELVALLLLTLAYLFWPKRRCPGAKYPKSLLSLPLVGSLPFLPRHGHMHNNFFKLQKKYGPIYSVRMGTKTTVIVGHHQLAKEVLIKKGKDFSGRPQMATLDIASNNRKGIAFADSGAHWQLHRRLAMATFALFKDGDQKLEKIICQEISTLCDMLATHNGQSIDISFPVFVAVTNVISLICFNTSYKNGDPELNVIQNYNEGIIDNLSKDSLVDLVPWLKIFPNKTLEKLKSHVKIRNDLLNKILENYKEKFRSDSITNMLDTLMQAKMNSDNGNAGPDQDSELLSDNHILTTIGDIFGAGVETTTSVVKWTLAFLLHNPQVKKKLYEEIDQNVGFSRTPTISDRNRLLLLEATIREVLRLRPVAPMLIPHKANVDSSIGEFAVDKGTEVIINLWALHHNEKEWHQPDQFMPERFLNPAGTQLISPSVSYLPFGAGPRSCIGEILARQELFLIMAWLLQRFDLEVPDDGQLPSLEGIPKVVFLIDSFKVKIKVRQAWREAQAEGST
In words: Inhibition of human CYP17A1 expressed in HEK293 cell microsomes using [3H]-pregnenolone as substrate incubated for 45 mins by scintillation proximity assay in presence of NADPH.

The target of data set [2] is T1, Steroid 17-alpha-hydroxylase/17,20 lyase. In words: Selectivity ratio of human CYP17A1 hydroxylase activity expressed in Escherichia coli using pregnenolone substrate to human CYP17A1 lyase activity expressed in HEK293 cell microsomes using [3H]-hydroxypregnenolone substrate. The method, boiled down:
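Hydroxylase and lyase activities were run with different enzyme preparations, so the hydroxylase/lyase ratios are estimates.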

The next data set deals with T2, Cytochrome P450 1A2 (Homo sapiens, UniProt P05177).
T2 sequence (P05177 whole entry): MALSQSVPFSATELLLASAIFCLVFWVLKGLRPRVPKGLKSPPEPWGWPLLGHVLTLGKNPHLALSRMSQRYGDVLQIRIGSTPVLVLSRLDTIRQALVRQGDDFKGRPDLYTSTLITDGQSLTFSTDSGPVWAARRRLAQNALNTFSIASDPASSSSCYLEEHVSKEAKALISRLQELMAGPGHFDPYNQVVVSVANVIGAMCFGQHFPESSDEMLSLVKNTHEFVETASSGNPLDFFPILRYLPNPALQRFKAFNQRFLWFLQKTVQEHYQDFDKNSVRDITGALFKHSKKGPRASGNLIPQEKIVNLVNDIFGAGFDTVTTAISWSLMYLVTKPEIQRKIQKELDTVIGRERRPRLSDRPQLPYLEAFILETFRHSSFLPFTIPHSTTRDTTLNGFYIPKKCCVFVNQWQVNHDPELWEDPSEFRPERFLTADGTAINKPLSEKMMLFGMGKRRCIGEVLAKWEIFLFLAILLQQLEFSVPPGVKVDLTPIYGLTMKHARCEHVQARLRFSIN
In words: Inhibition of CYP1A2 (unknown origin). Type of data set: ADME.

Data set [3] can be described thus: Metabolic stability in cynomolgus monkey liver microsomes assessed as parent compound remaining at 0.5 uM incubated for 10 mins. Type of data set: ADME, Macaca fascicularis. The conditions noted are these: read-out: Stability. In short, it runs like this:
(§1)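 Compound at 0.5 μM was incubated with human, mouse or cynomolgus liver microsomes for 10 min.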

A short description of data set [4]: Metabolic stability in mouse liver microsomes assessed as parent compound remaining at 0.5 uM incubated for 10 mins. The class given is ADME. The conditions noted are these: read-out: Stability. The method, boiled down: as §1
The nature of data set [5]: Metabolic stability in human liver microsomes assessed as parent compound remaining at 0.5 uM incubated for 10 mins. The class given is ADME. The note with it: read-out: Stability. The method, boiled down:
as §1

Data set [6] in a line: Inhibition of cynomolgus monkey CYP11B1 using hydroxy progesterone as substrate incubated for 120 mins by LC-MS method. Details: species or system Macaca fascicularis; call rule not given here.
Data set [7] concerns the target T3, Steroid 17-alpha-hydroxylase/17,20 lyase (Macaca fascicularis, UniProt Q2XVA1).
T3 sequence (Q2XVA1 whole entry): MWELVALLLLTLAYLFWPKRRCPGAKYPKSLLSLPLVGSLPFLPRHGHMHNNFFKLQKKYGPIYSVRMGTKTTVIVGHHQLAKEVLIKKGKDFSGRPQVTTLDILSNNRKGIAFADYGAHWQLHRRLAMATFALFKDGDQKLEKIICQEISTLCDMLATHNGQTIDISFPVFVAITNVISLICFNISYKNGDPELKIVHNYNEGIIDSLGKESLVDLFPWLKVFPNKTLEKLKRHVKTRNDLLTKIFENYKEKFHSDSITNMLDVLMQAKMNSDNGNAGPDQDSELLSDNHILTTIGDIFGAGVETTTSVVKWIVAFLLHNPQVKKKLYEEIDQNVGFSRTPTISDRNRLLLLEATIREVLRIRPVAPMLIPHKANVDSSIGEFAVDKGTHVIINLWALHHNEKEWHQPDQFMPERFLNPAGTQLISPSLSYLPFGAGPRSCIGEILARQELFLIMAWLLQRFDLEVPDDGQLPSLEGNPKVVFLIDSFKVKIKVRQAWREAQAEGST
In words: Inhibition of CYP17A1 in cynomolgus monkey using [3H]-pregnenolone as substrate incubated for 45 mins by scintillation proximity assay in presence of NADPH.

Data set [8] deals with T4, Cytochrome P450 11B1, mitochondrial (Homo sapiens, UniProt P15538).
T4 sequence (P15538 whole entry): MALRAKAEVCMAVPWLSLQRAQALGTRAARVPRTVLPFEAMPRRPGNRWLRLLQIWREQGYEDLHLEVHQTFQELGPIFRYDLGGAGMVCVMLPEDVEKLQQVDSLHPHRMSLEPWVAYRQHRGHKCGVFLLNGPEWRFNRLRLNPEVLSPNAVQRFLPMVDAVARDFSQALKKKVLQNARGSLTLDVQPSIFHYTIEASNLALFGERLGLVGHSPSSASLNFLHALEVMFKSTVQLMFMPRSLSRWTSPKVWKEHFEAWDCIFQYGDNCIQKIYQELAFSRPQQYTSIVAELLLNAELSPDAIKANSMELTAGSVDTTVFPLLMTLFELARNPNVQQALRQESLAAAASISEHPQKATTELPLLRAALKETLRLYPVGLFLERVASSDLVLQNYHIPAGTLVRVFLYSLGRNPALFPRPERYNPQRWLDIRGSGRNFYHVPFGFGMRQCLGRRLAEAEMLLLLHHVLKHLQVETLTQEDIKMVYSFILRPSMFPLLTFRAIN
In words: Inhibition of CYP11B1 in human H295R cells using deoxycorticosterone as substrate incubated for 48 hrs by LC-MS method. Type of data set: ADME, cell-based.

For data set [9], the target named is T3, Steroid 17-alpha-hydroxylase/17,20 lyase. In words: In vivo inhibition of CYP17A1 in one day castrated cynomolgus monkey assessed as reduction in testosterone level in plasma at 42 mg/kg, po bid for 24 hrs by radiometric immunoassay. Type of data set: organism-based.
Data set [10] is described as follows: Inhibition of cynomolgus monkey CYP21A2 using hydroxy progesterone as substrate incubated for 120 mins by LC-MS method. Details: species or system Macaca fascicularis.
Data set [11] concerns Cynomolgus monkey. In words: Increase in progesterone level in one day castrated cynomolgus monkey at 42 mg/kg, po bid for 24 hrs by radiometric immunoassay. The class given is ADME, organism-based, Macaca fascicularis. The note with it: in vivo.
Data set [12] is described as follows: Tmax in one day castrated cynomolgus monkey at 42 mg/kg, po bid measured after second dose administered at 8 hrs. The note with it: male, in vivo. Type of data set: ADME, organism-based, Macaca fascicularis. The method, boiled down: (§2)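 Castrated cynomolgus monkeys were studied over one day with oral BID dosing at time 0 and 8 h. Plasma levels were sampled at set time points over 1–24 h and reported as average ± standard deviation in nM, n = 4.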

Data set [13] deals with Cynomolgus monkey. In words: Decrease in cortisol level in one day castrated cynomolgus monkey at 42 mg/kg, po bid for 24 hrs by radiometric immunoassay. Type of data set: ADME, organism-based, Macaca fascicularis. The conditions noted are these: in vivo. Further details: scale not given: the % may be the effect or the level left.
Data set [14] can be described thus: Tmax in one day castrated cynomolgus monkey at 42 mg/kg, po bid. The class given is ADME, organism-based, Macaca fascicularis. The note with it: male, in vivo. The method, boiled down:
as §2

Data set [15] deals with T3, Steroid 17-alpha-hydroxylase/17,20 lyase. In words: Inhibition of CYP17A1 in cynomolgus monkey adrenal microsomes using [3H]-pregnenolone as substrate incubated for 45 mins by scintillation proximity assay in presence of NADPH. Further details: species or system Adrenal gland.
In data set [16] the target is T1, Steroid 17-alpha-hydroxylase/17,20 lyase. In words: Inhibition of CYP17A1 in human adrenal microsomes using [3H]-pregnenolone as substrate incubated for 90 mins by scintillation proximity assay in presence of NADPH. Further details: species or system Adrenal gland.

Consider `Cc1ccncc1-c1cccc2c1ncn2-c1ccccn1`, for which the IC50 amounted to 6 nM in [1] and 94 nM against Cytochrome P450 1A2. The Selectivity ratio in [2] is on record as 8. In addition, the results for the remaining at 10 min, 0.5 µM in data set [3], in [4] and in data set [5] were 100%, 33% and 96%, respectively.

Take `Cc1ccncc1-c1cccc2c1ncn2-c1cnccn1`: the Selectivity ratio in data set [2] is listed as 18. Also, the IC50 on Cytochrome P450 1A2 is 180 nM. Also, the remaining at 10 min, 0.5 µM in data set [3] stood at 83%; in data set [4], 59%; in data set [5], 98%.

Regarding `Cc1ccncc1-c1cccc2c1cnn2-c1cscn1`, the IC50 came out at 5 nM in [1] and 70 nM on Cytochrome P450 1A2. The remaining at 10 min, 0.5 µM in data set [4] was determined as 12%; in [5], 62%.

`Cc1ccncc1-c1cccc2c1cnn2-c1cnccn1`: the IC50 in data set [1] was 5 nM; on Cytochrome P450 1A2 it was 4000 nM. The remaining at 10 min, 0.5 µM in data set [3] came out at 53%; in data set [4] it was 7%; in [5], 72%.

`Cc1ccncc1-c1cccc2c1cnn2-c1nccs1`: the concentration for half-maximal inhibition (IC50) was 4 nM in [1] and 80 nM against Cytochrome P450 1A2. Moreover, the figures for the remaining at 10 min, 0.5 µM in [4] and in data set [5] were 8% and 69%, respectively.

For `Cc1ccncc1-c1cccc2c1cnn2-c1cccnn1`, the IC50 in data set [1] amounted to 3 nM; against Cytochrome P450 1A2, 270 nM. Further, the values for the remaining at 10 min, 0.5 µM in [4] and in [5] were 17% and 89%, respectively.

Regarding `Cc1ccncc1-c1cccc2c1cnn2-c1ccccc1`, the figures for the half-inhibitory concentration (IC50) (in data set [1]; against Cytochrome P450 1A2) were 4 nM and 119 nM, respectively. Further, the results for the remaining at 10 min, 0.5 µM in data set [3], in data set [4] and in data set [5] were 39%, 4% and 78%, respectively.

On to `C[C@]12CC[C@H](O)CC1=CC[C@@H]1C2CC[C@]2(C)C(c3cccnc3)=CCC12` (some centres undefined), for which the IC50 in [6] is 2460 nM; in [7], 2 nM; in data set [8] it was 872 nM; in data set [10], 149 nM; in [15] it was 3 nM; in data set [16] it was 21 nM. Moreover, the “inhibition (INH)” value in data set [9] was “Active”. Moreover, the Activity in the data set with Cynomolgus monkey [11] was 1247%; with Cynomolgus monkey [13], 80%. The Tmax came to 9.5 h in data set [12] and 1 h in data set [14].

`Cc1ccncc1-c1cccc2c1cnn2-c1ccc(F)cc1`: the IC50 in [1] was 5 nM; against Cytochrome P450 1A2 it was 190 nM. Also, the remaining at 10 min, 0.5 µM in data set [4] was found to be 11%; in [5] it was 100%.

For `Cc1ccncc1-c1cccc2c1ncn2-c1nccs1`, the figures for the IC50 (in [1]; on Cytochrome P450 1A2) were 8 nM and 75 nM, respectively. The Selectivity ratio in data set [2] was 14. Moreover, the remaining at 10 min, 0.5 µM in [3] was 42%; in [4], 16%; in data set [5], 92%.

`Cc1ccncc1-c1cccc2c1ncn2-c1cscn1`: the results for the IC50 (in data set [1]; against Cytochrome P450 1A2) were 8 nM and 150 nM, respectively. Further, the remaining at 10 min, 0.5 µM in data set [3] turned out to be 50%; in [4], 42%; in data set [5], 90%.

Turning to `Cc1ccncc1-c1cccc2c1cnn2-c1ccccn1`, the IC50 is 2 nM in data set [1] and 140 nM on Cytochrome P450 1A2. Moreover, the values for the remaining at 10 min, 0.5 µM in [3], in [4] and in data set [5] were 19%, 8% and 95%, respectively.
